In ChEMBL document CHEMBL1156183, “Identification of very potent inhibitor of human aminopeptidase N (CD13)” (Bioorg Med Chem Lett, 2010):

Key:
[1] = target: T1, Aminopeptidase N (Sus scrofa) (UniProt P15145); experiment: Inhibition of pig aminopeptidase N assessed as ACC fluorophore released after 30 mins using Alanine ACC as substrate
T1 sequence (whole entry): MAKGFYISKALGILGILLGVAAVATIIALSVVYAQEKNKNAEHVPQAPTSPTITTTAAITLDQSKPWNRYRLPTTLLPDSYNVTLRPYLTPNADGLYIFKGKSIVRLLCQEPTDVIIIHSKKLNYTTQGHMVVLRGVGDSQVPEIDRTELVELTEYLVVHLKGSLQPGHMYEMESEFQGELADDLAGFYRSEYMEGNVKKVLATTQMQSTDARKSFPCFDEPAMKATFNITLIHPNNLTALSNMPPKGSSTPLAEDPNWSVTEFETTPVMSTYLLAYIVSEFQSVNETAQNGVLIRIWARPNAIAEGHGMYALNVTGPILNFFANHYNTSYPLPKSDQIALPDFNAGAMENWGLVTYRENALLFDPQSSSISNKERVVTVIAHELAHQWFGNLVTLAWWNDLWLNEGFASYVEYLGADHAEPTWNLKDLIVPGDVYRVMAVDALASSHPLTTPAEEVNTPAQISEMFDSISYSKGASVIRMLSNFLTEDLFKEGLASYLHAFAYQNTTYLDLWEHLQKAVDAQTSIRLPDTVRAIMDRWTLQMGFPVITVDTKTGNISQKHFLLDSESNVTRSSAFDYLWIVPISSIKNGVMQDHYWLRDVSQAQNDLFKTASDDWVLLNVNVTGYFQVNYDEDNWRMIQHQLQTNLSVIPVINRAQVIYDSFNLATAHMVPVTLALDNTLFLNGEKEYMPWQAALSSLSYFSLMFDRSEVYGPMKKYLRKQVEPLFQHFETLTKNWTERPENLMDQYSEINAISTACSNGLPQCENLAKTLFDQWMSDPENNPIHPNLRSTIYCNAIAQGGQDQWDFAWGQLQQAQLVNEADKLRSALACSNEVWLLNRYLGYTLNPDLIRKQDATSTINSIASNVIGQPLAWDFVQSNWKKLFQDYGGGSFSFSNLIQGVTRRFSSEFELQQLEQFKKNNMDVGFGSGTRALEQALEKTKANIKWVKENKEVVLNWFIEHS
Method in brief: (§1)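 Enzyme (0.45 nM) preincubated 30 min at 37 C with phosphinate inhibitor (eight concentrations) in 100 mM Tris-HCl pH 7.5 (buffer made at 20 C), final DMSO 1%. Ala-ACC added at 50 uM final. ACC release read continuously in kinetic mode, ex 355/em 460 nm. IC50 values are means of two experiments.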

[2] = target: T2, Aminopeptidase N (Rattus norvegicus) (UniProt P15684); experiment: Inhibition of rat aminopeptidase N assessed as ACC fluorophore released after 30 mins using Alanine ACC as substrate; method in brief: as §1
T2 sequence (whole entry): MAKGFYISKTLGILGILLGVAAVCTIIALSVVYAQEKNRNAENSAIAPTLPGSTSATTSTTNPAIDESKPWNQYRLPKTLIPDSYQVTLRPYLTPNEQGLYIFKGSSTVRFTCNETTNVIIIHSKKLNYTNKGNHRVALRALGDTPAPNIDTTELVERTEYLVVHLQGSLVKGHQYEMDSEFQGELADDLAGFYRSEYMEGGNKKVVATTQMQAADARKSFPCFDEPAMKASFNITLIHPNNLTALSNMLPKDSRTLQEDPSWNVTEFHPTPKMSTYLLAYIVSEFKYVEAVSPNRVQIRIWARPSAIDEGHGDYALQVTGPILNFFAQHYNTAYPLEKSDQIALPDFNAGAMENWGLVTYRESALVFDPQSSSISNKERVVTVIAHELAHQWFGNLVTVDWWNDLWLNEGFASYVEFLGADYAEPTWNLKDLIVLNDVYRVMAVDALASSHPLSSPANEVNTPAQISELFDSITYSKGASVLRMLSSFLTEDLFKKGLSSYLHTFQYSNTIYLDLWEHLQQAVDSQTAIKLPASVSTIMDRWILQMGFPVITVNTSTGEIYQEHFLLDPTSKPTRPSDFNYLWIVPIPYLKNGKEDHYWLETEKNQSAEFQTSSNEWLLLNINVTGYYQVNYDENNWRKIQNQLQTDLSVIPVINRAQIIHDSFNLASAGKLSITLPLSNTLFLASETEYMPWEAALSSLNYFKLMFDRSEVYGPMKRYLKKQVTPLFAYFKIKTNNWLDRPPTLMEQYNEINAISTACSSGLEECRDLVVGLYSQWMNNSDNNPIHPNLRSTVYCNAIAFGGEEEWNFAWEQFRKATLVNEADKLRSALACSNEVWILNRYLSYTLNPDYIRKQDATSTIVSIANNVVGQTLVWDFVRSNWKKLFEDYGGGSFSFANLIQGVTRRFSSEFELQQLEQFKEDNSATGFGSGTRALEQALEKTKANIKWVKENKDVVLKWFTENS

[3] = Selectivity ratio of IC50 for rat aminopeptidase N to the IC50 for human aminopeptidase N
[4] = Selectivity ratio of IC50 for pig aminopeptidase N to the IC50 for human aminopeptidase N

| Compound | IC50 [1] | IC50 [2] | Ratio IC50 [3] | Ratio IC50 [4] |
| --- | --- | --- | --- | --- |
| COC(=O)c1ccccc1CNC(=S)P(=O)(O)C(N)CC(C)C (centres undefined) | > 20 µM | > 20 µM | – | – |
| CCCCCCNC(=S)P(=O)(O)C(N)C(C)C (centres undefined) | 1.7 µM | 5.05 µM | – | – |
| CCCCCCNC(=S)P(=O)(O)C(N)CC(C)C (centres undefined) | 1.4 µM | 1.7 µM | – | – |
| CCCCC(N)P(=O)(O)C(=S)NCC(=O)OCc1ccccc1 (centres undefined) | > 20 µM | > 20 µM | – | – |
| CNC(=S)P(=O)(O)C(N)CC(C)C (centres undefined) | > 20 µM | 10.8 µM | – | – |
| CCCCC(N)P(=O)(O)C(O)C(C)c1ccccc1 (centres undefined) | 0.22 µM | 0.46 µM | – | – |
| CC(C)CC(O)P(=O)(O)C(N)c1ccccc1 (centres undefined) | 12 µM | 4.7 µM | – | – |
| CC(C)c1ccc(C(O)P(=O)(O)C(C)N)cc1 (centres undefined) | 1.2 µM | 3.5 µM | – | – |
| NC(CCc1ccccc1)P(=O)(O)C(O)CCc1ccccc1 (centres undefined) | 0.22 µM | 0.4 µM | – | – |
| NC(CCc1ccccc1)P(=O)(O)C(=S)NCc1ccccc1 (centres undefined) | 2.3 µM | 2.5 µM | – | – |
| CCCCC(N)P(=O)(O)C(O)CCc1ccccc1 (centres undefined) | 0.21 µM | 0.52 µM | – | – |
| NC(Cc1ccccc1)P(=O)(O)C(O)CCc1ccccc1 (centres undefined) | 0.66 µM | 1.6 µM | – | – |
| CC(O)P(=O)(O)C(N)c1ccccc1 (centres undefined) | 48 µM | 15.2 µM | – | – |
| CCCCC(N)P(=O)(O)C(=S)NCc1ccccc1 (centres undefined) | 0.62 µM | 1.1 µM | – | – |
| CCCC(N)P(=O)(O)C(=S)NCc1ccccc1C(=O)OC (centres undefined) | > 20 µM | > 20 µM | – | – |
| COc1ccc(CNC(=S)P(=O)(O)C(C)N)cc1 (centres undefined) | > 20 µM | > 20 µM | – | – |
| NC(c1ccccc1)P(=O)(O)C(O)CCc1ccccc1 (centres undefined) | 0.24 µM | 2.2 µM | – | – |
| CCCC(N)P(=O)(O)C(=S)NCc1ccc(C(=O)O)cc1 (centres undefined) | > 20 µM | > 20 µM | – | – |
| CC(C)C(N)P(=O)(O)C(O)CCc1ccccc1 (centres undefined) | 0.5 µM | 1.1 µM | – | – |
| CCCNC(=S)P(=O)(O)C(N)CCc1ccccc1 (centres undefined) | 1.45 µM | 1.35 µM | – | – |
| CCCC(N)P(=O)(O)C(=S)NCc1ccc(C(=O)OCC)cc1 (centres undefined) | > 20 µM | > 20 µM | – | – |
| CCCC(N)P(=O)(O)C(=S)NCCc1ccccc1 (centres undefined) | 1.35 µM | 2.55 µM | – | – |
| CSCCCNC(=S)P(=O)(O)C(N)CCc1ccccc1 (centres undefined) | 1.55 µM | 1.65 µM | – | – |

| Compound | IC50 [1] | IC50 [2] | Ratio IC50 [3] | Ratio IC50 [4] |
| --- | --- | --- | --- | --- |
| CCCC(N)P(=O)(O)C(=S)NCc1ccc(OC)cc1 (centres undefined) | 2.15 µM | 2.45 µM | – | – |
| CCCCC(N)P(=O)(O)C(=S)NCCCSC (centres undefined) | 0.36 µM | 0.61 µM | – | – |
| CCC(N)P(=O)(O)C(=S)NCCCSC (centres undefined) | 1.65 µM | 2.5 µM | – | – |
| CC(N)P(=O)(O)C(=S)NCCc1ccccc1 (centres undefined) | 5.2 µM | 8.7 µM | – | – |
| CCCCC(N)P(=O)(O)C(=S)NCCc1ccccc1 (centres undefined) | 0.25 µM | 0.62 µM | – | – |
| CC(C)CC(N)P(=O)(O)C(O)CCc1ccccc1 (centres undefined) | 1 µM | 0.92 µM | – | – |
| CCC(N)P(=O)(O)C(O)CCc1ccccc1 (centres undefined) | 1.3 µM | 2.4 µM | – | – |
| CC(C)CC(N)P(=O)(O)C(=S)NCCc1ccccc1 (centres undefined) | 4.2 µM | 5.4 µM | – | – |
| CCCC(N)P(=O)(O)C(O)Cc1ccccc1 (centres undefined) | 0.95 µM | 1.2 µM | – | – |
| NC(c1ccccc1)P(=O)(O)C(O)c1ccccc1 (centres undefined) | 0.55 µM | 0.46 µM | – | – |
| COc1ccc(CNC(=S)P(=O)(O)C(N)CCc2ccccc2)cc1 (centres undefined) | 2.65 µM | 2.65 µM | 4 | 4 |
| CCOC(=O)c1ccc(CNC(=S)P(=O)(O)C(N)CCc2ccccc2)cc1 (centres undefined) | > 20 µM | > 20 µM | – | – |
| CCCCC(N)P(=O)(O)C(=S)NCc1ccc(OC)cc1 (centres undefined) | 0.46 µM | 1.05 µM | – | – |
| CC(C)CC(N)P(=O)(O)C(=S)NCc1ccccc1 (centres undefined) | 2.8 µM | 5.1 µM | – | – |
| CCCCC(N)P(=O)(O)C(O)c1ccc(O)cc1 (centres undefined) | 5.8 µM | 6.2 µM | – | – |
| CSCCCNC(=S)P(=O)(O)C(C)N (centres undefined) | 2.45 µM | 3.45 µM | – | – |
| CCOC(=O)c1ccc(CNC(=S)P(=O)(O)C(C)N)cc1 (centres undefined) | > 20 µM | > 20 µM | – | – |
| CC(N)P(=O)(O)C(=S)NCc1ccccc1 (centres undefined) | 1.9 µM | 1.45 µM | – | – |
| CCCC(N)P(=O)(O)C(=S)NCCCSC (centres undefined) | 1.95 µM | 1.45 µM | – | – |
| CCCC(N)P(=O)(O)C(=S)NCc1ccccc1 (centres undefined) | 1.6 µM | 2.1 µM | – | – |
| CC(C)CNC(=S)P(=O)(O)C(N)C(C)C (centres undefined) | 4.8 µM | 8.95 µM | – | – |
| CNC(=S)P(=O)(O)C(N)C(C)C (centres undefined) | 10.2 µM | 21.4 µM | – | – |
| CCCCC(N)P(=O)(O)C(=S)NCc1ccccc1C(=O)OC (centres undefined) | > 20 µM | > 20 µM | – | – |
